Data published in ChEMBL document CHEMBL3352003, “Sulfonamides with Potent Inhibitory Action and Selectivity against the α-Carbonic Anhydrase from Vibrio cholerae” (ACS Med Chem Lett, 2014).

Test: Inhibition of Vibrio cholerae cytosolic carbonic anhydrase by stopped flow CO2 hydration assay
How it was run: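 Stopped-flow measurement of the enzyme-catalysed CO2 hydration activity; inhibition is reported as KI (nM).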

SMILES	Ki
N=C(N)NCCCC(=O)NCCc1ccc(S(N)(=O)=O)cc1	29.1 nM
CC(C)(C)OC(=O)/N=C(\NCCCC(=O)NCCc1ccc(S(N)(=O)=O)cc1)NC(=O)OC(C)(C)C	95.2 nM
CC(=O)NC(CCCCN/C(=N/C(=O)OC(C)(C)C)NC(=O)OC(C)(C)C)C(=O)NCCc1ccc(S(N)(=O)=O)cc1 (stereo unspecified)	9.3 nM
NCCCC(=O)NCCc1ccc(S(N)(=O)=O)cc1	77 nM
N=C(N)NCCCC(=O)NCc1ccc(S(N)(=O)=O)cc1	6.4 nM
CC(=O)NC(CCCCN)C(=O)NCCc1ccc(S(N)(=O)=O)cc1 (stereo unspecified)	66.5 nM
CC(=O)NC(CCCCN)C(=O)NCc1ccc(S(N)(=O)=O)cc1 (stereo unspecified)	29.1 nM
CC(=O)NC(CCCCNC(=N)N)C(=O)NCc1ccc(S(N)(=O)=O)cc1 (stereo unspecified)	8.8 nM
CC(C)(C)OC(=O)/N=C(\NCCCC(=O)NCc1ccc(S(N)(=O)=O)cc1)NC(=O)OC(C)(C)C	5.8 nM
COC(=O)C(CCCCNC(=O)OCc1ccccc1)NC(=O)c1ccc(S(N)(=O)=O)cc1 (stereo unspecified)	6.2 nM
NCCCC(=O)NCc1ccc(S(N)(=O)=O)cc1	65.3 nM
CC(=O)NC(CCCCN/C(=N/C(=O)OC(C)(C)C)NC(=O)OC(C)(C)C)C(=O)NCc1ccc(S(N)(=O)=O)cc1 (stereo unspecified)	9.1 nM
CC(=O)NC(CCCCNC(=N)N)C(=O)NCCc1ccc(S(N)(=O)=O)cc1 (stereo unspecified)	36.8 nM
CC(C)(C)OC(=O)NCCCC(=O)NCCc1ccc(S(N)(=O)=O)cc1	304 nM
CC(=O)NC(CCCCNC(=O)OC(C)(C)C)C(=O)NCCc1ccc(S(N)(=O)=O)cc1 (stereo unspecified)	76.7 nM
CC(=O)NC(CCCCNC(=O)OC(C)(C)C)C(=O)NCc1ccc(S(N)(=O)=O)cc1 (stereo unspecified)	8.9 nM
CC(C)(C)OC(=O)NCCCC(=O)NCc1ccc(S(N)(=O)=O)cc1	6.1 nM
CC(C)(C)OC(=O)NCCCC(=O)Nc1ccc(S(N)(=O)=O)cc1	6.9 nM
CC(=O)NC(CCCCNC(=O)OC(C)(C)C)C(=O)Nc1cccc(S(N)(=O)=O)c1 (stereo unspecified)	8.8 nM
CC(C)(C)OC(=O)NCCCC(=O)Nc1cccc(S(N)(=O)=O)c1	7.6 nM
